Rows were chosen to be rich in hits. Some 4.1% of all compounds tested hit in one or more screens of this group.
Cl transport mod – KCC2 (human) Cl- transport modulation; Q9H2X9; KCC2 cells, thallium flux FluoZin-2 fluorescence; B-score of Tl+ flux slope (higher = more flux/activation; lower = inhibition) at 10 µM; 190,000 tested, 2.2% active;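 active = thallium flux slope and its plate-corrected score both differing from the plate sample mean at a set confidence after two filtering rounds, in either direction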;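 also: slope of fluorescence scaled to starting intensity during 10 to 20 s after thallium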
KCNK3 block – human KCNK3 channel inhibition, primary screen | O14649 | CHO-KCNK3 thallium flux, FluxOR fluorescence; active compounds read low | B-score at 10 µM | 340,000 tested, 0.84% active;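 active = B-score under library mean minus 4 SD, starting fluorescence ratio at most library mean plus 5 SD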;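 also: more negative B-score means stronger inhibition of thallium flux through KCNK3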
Target sequence (O14649 whole entry, looked up): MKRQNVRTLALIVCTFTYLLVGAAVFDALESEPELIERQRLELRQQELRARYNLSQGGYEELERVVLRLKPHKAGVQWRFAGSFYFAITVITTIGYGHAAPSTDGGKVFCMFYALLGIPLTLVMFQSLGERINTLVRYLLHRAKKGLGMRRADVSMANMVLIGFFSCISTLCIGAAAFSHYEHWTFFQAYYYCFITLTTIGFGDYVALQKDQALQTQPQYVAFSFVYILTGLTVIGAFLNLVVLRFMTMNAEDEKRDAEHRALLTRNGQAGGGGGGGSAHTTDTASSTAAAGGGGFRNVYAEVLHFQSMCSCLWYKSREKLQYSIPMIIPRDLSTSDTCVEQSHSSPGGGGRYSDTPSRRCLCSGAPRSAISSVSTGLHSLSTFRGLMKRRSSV
KCNK9 block – inhibitors of human KCNK9 two-pore domain potassium channel; Q9NPC2; HEK293 KCNK9, FluxOR thallium flux fluorescence; active compounds read low; B-score at 10 µM; 310,000 tested, 1.2% active;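 active = ratio B-score over 3 SD below the library mean, with starting fluorescence within 5 SD of its mean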;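 also: negative B-score means less thallium flux so channel inhibition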
Target sequence (Q9NPC2 whole entry, looked up, the tested form may be a part): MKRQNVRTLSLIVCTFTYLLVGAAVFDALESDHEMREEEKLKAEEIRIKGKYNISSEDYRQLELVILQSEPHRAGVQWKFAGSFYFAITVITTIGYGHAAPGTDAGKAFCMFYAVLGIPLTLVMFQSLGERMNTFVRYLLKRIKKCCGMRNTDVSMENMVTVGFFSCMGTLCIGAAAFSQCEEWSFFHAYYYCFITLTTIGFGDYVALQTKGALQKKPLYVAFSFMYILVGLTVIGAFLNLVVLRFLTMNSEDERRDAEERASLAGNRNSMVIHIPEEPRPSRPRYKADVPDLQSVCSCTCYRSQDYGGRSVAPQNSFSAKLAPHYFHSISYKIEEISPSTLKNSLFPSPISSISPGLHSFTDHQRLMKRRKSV
hERG protect – shields human hERG channel from block by proarrhythmic agents | Q12809 | CHO-hERG, FluxOR thallium flux, dofetilide IC70 present | activation (rescue from dofetilide block), less the hit threshold, % at 10 µM | 310,000 tested, 0.51% active | AID 1511;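 active = activation above the mean of controls blocked by dofetilide plus 5 SD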;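 also: thallium influx through hERG after potassium depolarization seen as dye fluorescence rise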
KCNQ1 act – potentiators or activators of human KCNQ1 potassium channel | AID 2648 | CHO-K1 KCNQ1, thallium flux FluxOR fluorescence; active compounds read high | B-score at 10 µM | P51787 | 310,000 tested, 0.35% active;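 active = fluorescence ratio B-score, a plate-corrected score, at least three library SD, with initial intensity B-score within 5 SD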
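assay system = CHO-K1 cells stably expressing KCNQ1 | medium = assay buffer, equal DMSO in all wells | timing = 37 °C overnight plating, 90-min dark dye load, 20-min compound pretreatment | measured by = kinetic FluxOR thallium fluorescence, 10-s 1-Hz baseline, 110-s post-stimulus read | measure = fluorescence change relative to baseline, converted to B score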
KCNQ1 inh – blocks the human KCNQ1 potassium channel; 310,000 tested, 1.3% active; B-score at 10 µM; CHO-K1 KCNQ1, FluxOR thallium flux fluorescence; active compounds read high; P51787;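 active = compounds whose thallium flux B-score, printed positive for inhibition, exceeds three library SD while starting fluorescence stays within three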;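 also: channel opened by potassium depolarization with thallium stimulus after 20 min compound exposure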
KCNK3 inh conf – human KCNK3 channel inhibition, confirmation assay. shares compounds with KCNK3 block. CHO-KCNK3 thallium flux, FluxOR fluorescence; 0% buffer, 100% carvedilol maximal block. ratio percent of control, % at 10 µM. 2,400 tested, 99% active. AID 651638;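 active = ratio percent of control, averaged over triplicates, above buffer control mean plus 5 SD, cut at about 64% in these data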;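 also: ratio is the fluorescence rise from min to max over baseline after thallium stimulus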
KCNK3 uninduced – counter-screen for KCNK3 inhibitors: effect in non-induced cells. shares compounds with KCNK3 block. non-induced KCNK3 parental cells, FluxOR thallium flux; active compounds read low. thallium flux ratio (lower = more inhibition) at 10 µM. 2,400 tested, 40% active. AID 651747;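 active = thallium flux ratio, averaged over three wells, more than 5 SD below the buffer control mean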;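 also: host cells are CHO cells without KCNK3 induction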
Large screens that a line does not name were inactive (follow-up assays come after a bar, where shown).

C=CCc1cc(C)ccc1OCCCC(C(=O)OCC)C(=O)OCC	KCNK3 block -12 | KCNK3 inh conf 101 | KCNK3 uninduced inactive
COc1ccccc1C(CNC(=O)c1oc2ccccc2c1C)N1CCCC1 (stereo not drawn)	none (no result: Cl transport mod, KCNK9 block, hERG protect, KCNQ1 act, KCNQ1 inh)
c1ccc(CCNc2ncnc3scc(C4COc5ccccc5O4)c23)cc1 (stereo not drawn)	KCNK3 block -9.12 | KCNK3 inh conf 127.0 | KCNK3 uninduced 0.123
CCCCN1C[C@H](Cc2ccccc2)[C@@H](CC(=O)NCc2ccc(OC)cc2)C1=O	none (no result: Cl transport mod)
Cc1cc(=O)c(C(=O)Nc2ccc(N3CCOCC3)cc2N2CCOCC2)nn1-c1ccccc1Cl	none (no result: Cl transport mod, KCNK9 block, hERG protect, KCNQ1 act, KCNQ1 inh)
COc1ccc(S(=O)(=O)N2CCCCCC2)cc1NC(=O)CN(C)Cc1ccc2c(c1)OCO2	none (no result: Cl transport mod, KCNK9 block, hERG protect, KCNQ1 act, KCNQ1 inh)
CC1Cc2ccccc2N1S(=O)(=O)c1cccs1 (stereo not drawn)	KCNK3 block -9.4 | KCNK3 inh conf 124 | KCNK3 uninduced 0.13
Cc1cccc(NC(=S)N(CCN2CCOCC2)Cc2cc3cc4c(cc3[nH]c2=O)OCCO4)c1	KCNK3 block -12 | KCNK3 inh conf 91 | KCNK3 uninduced inactive
CCC(CO)Nc1nc2ccc(Cl)cc2c2ccccc12 (stereo not drawn)	KCNK3 block -9.2 | KCNK3 inh conf 98 | KCNK3 uninduced inactive
Cc1ccc(NC(=O)c2cccc3c2-c2ccccc2C3=O)cc1C	KCNK3 block -9.29 | KCNK3 inh conf 108.0 | KCNK3 uninduced inactive
C/C(=N\Nc1cccc2cccnc12)c1ccccc1O	KCNK3 block -10 | KCNK3 inh conf 108 | KCNK3 uninduced inactive
COc1ccc(/C(C)=N/NS(=O)(=O)c2cc(C)ccc2C)c(OC)c1	KCNK3 block -10 | KCNK3 inh conf 97 | KCNK3 uninduced inactive
COC(=O)c1sc(-c2ccc(Cl)cc2)cc1NC(=O)COCC(=O)O	none
CC(=O)N1c2ccc(S(=O)(=O)N3CCCCC3)cc2CC1C(=O)Nc1cccc(C)c1 (stereo not drawn)	KCNK3 block -11 (no result: Cl transport mod) | KCNK3 inh conf 95 | KCNK3 uninduced inactive
COc1ccc(C(=O)c2ccc(N(C)C)cc2)c(OC)c1	none
CC(NC(=O)COc1ccc(S(=O)(=O)N2CCOCC2)cc1)c1ccccc1 (stereo not drawn)	none (no result: Cl transport mod, KCNK9 block, hERG protect, KCNQ1 act, KCNQ1 inh)
COc1cc2ccccc2cc1C(=O)Nc1nccs1	KCNK3 block -9.6 (no result: Cl transport mod) | KCNK3 inh conf 94 | KCNK3 uninduced inactive
O=C(NC(=S)Nc1cccc2cccnc12)c1ccccc1	none (no result: Cl transport mod)
O=C(CCNc1ccc(F)c(Cl)c1)c1ccco1	none (no result: Cl transport mod)
COc1cc(C(=O)Nc2ccccc2N2CCCCC2)cc(OC)c1OC	KCNK3 block -10.2 (no result: Cl transport mod) | KCNK3 inh conf 126.0 | KCNK3 uninduced 0.117
CN(CC(=O)Nc1cccc(S(=O)(=O)N2CCCC2)c1)CC(=O)Nc1ccc(Cl)c(C(F)(F)F)c1	KCNK3 block -11 (no result: Cl transport mod) | KCNK3 inh conf 128 | KCNK3 uninduced 0.14
Cc1ccc(S(=O)(=O)n2c(C)nc3ccccc32)cc1	none (no result: Cl transport mod)
COc1ccc(N(CC(=O)NCc2ccc3c(c2)OCO3)S(=O)(=O)c2ccc(O)c(C(=O)O)c2)cc1	none (no result: Cl transport mod, KCNK9 block, hERG protect, KCNQ1 act, KCNQ1 inh)
O=C(NCC1CCCO1)c1ccccc1NS(=O)(=O)c1ccc(Br)s1 (stereo not drawn)	none (no result: Cl transport mod, KCNK9 block, hERG protect, KCNQ1 act, KCNQ1 inh)
Cc1ccc(C(=O)NC2CCCCC2)cc1S(=O)(=O)N1CCCC1	none (no result: Cl transport mod)
CCC(C)NC(=O)Nc1ccc(F)c(Cl)c1 (stereo not drawn)	KCNK3 block -10 | KCNK3 inh conf 92 | KCNK3 uninduced 0.16
CC1(C)CC(=O)C=C(c2cccs2)C1	none (no result: Cl transport mod)
COc1ccc(S(=O)(=O)Nc2ccc(S(=O)(=O)Nc3nccs3)cc2)cc1	none (no result: Cl transport mod)
C(=N\N(c1ccccc1)c1ccccc1)/c1ccccn1	KCNK3 block -9.9 (no result: Cl transport mod) | KCNK3 inh conf 133 | KCNK3 uninduced 0.12
Cc1onc(-c2ccccc2)c1-c1ccnn1S(=O)(=O)c1ccc(Cl)cc1	KCNK3 block -9.4 | KCNK3 inh conf 103 | KCNK3 uninduced inactive
CC(C)NC(=S)NN=C1c2ccccc2-c2ccccc21	none
Cc1cccc2cc(CN(Cc3ccco3)C(=O)c3ccncc3)c(=O)[nH]c12	KCNK3 block -22 | KCNK3 inh conf 63 | KCNK3 uninduced inactive
COc1cc(-c2noc(C)c2C(=O)NCCc2ccccc2)cc(OC)c1OC	none (no result: Cl transport mod, KCNK9 block, hERG protect, KCNQ1 act, KCNQ1 inh)
O=C(Nc1ccccc1N1CCCCC1)c1cccc(OC(F)F)c1	KCNK3 block -10.2 (no result: Cl transport mod) | KCNK3 inh conf 116.7 | KCNK3 uninduced 0.15
CCOC(=O)C1=C(C)OC(N)=C(C#N)C1c1cc(OC)c2c(c1)OCO2 (stereo not drawn)	KCNK3 block -9.65 | KCNK3 inh conf 94.0 | KCNK3 uninduced inactive
O=C(COc1cccc2ccccc12)N1c2ccccc2CCc2ccccc21	KCNK3 block -12.7 | KCNK3 inh conf 119.7 | KCNK3 uninduced 0.151
Cc1cc(Nc2ccccc2)n(-c2ccc(C(=O)O)cc2)n1	none
Cc1ccc(NC2CCCN(C(=O)CCn3nccc3C)C2)cc1C (stereo not drawn)	none (no result: Cl transport mod)
CCN(CC)c1ccc(S(=O)(=O)N(CC)CC)cc1NC(=O)C1CCCC1	KCNK3 block -9.4 | KCNK3 inh conf 97 | KCNK3 uninduced inactive
COc1cccc(C(=O)NCCSCc2ccccc2Cl)c1	KCNK3 block -9.8 (no result: Cl transport mod) | KCNK3 inh conf 99 | KCNK3 uninduced inactive
Cc1sc(NC(=O)c2ccco2)nc1-c1ccc2c(c1)CC(C)N2C(=O)C1CC1 (stereo not drawn)	KCNK3 block -9.43, KCNQ1 inh 6 | KCNK3 inh conf 101.3 | KCNK3 uninduced inactive
CC1CC1C(=O)OCC(=O)Nc1cc(S(=O)(=O)N2CCCCC2)ccc1Cl (stereo not drawn)	none (no result: Cl transport mod, KCNK9 block, hERG protect, KCNQ1 act, KCNQ1 inh)
Cc1nn2c(Nc3ccccc3)c3c(nc2c1-c1ccccc1)CCC3	none
C[C@H](NC(=O)c1ccco1)C(=O)NNC(=O)c1ccc(F)cc1	none (no result: Cl transport mod, KCNK9 block, hERG protect, KCNQ1 act, KCNQ1 inh)
COc1ccc(OC)c(C(c2nnnn2Cc2ccco2)N2CCN(C)CC2)c1 (stereo not drawn)	none
COc1ccc(C=NNC(=O)NN=Cc2ccc(OC)c(OC)c2)cc1OC	none (no result: Cl transport mod, KCNK9 block, hERG protect, KCNQ1 act, KCNQ1 inh)
Cc1ccc(NC(=S)N(CCN2CCOCC2)Cc2cc3cc4c(cc3[nH]c2=O)OCO4)cc1	KCNK3 block -11 (no result: Cl transport mod) | KCNK3 inh conf 92 | KCNK3 uninduced inactive
CC(=O)c1ccc(S(=O)(=O)Nc2ccc(C(=O)N3CCC3)cc2)cc1	none (no result: Cl transport mod, KCNK9 block, hERG protect, KCNQ1 act, KCNQ1 inh)
CCc1nc2ccccc2n1Cc1ccc(OC)c(OC)c1	none
Cc1cc(Cl)ccc1NC(=S)NCc1ccccc1	KCNK3 block -9.5 | KCNK3 inh conf 87 | KCNK3 uninduced inactive
COc1ccc(-c2csc(-c3cc4ccccc4oc3=N)n2)cc1	none
CC(C)C1=CC2=CCC3C(C)(C(=O)O)CCCC3(C)C2CC1 (stereo not drawn) (tested in a mixture with another compound)	none (no result: Cl transport mod, KCNK3 block)

Compound activity: PubChem BioAssay, several laboratories
